Activity data for 22 compounds are collected here from ChEMBL document CHEMBL1158160, “Diarylheptanoids, new phytoestrogens from the rhizomes of Curcuma comosa: Isolation, chemical modification and estrogenic activity evaluation” (2008).

Assay [1] deals with HeLa. The assay can be described thus: Estrogenic activity in human HeLa cells assessed as Bcl-xL gene transcriptional activity at 10 nM after 24 hrs by RT-PCR relative to 17-beta-estradiol. Type of assay: functional. In short, it runs like this: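 HeLa cells grown in DMEM with 5% FBS (37 °C, 5% CO2, 24 h), then moved to phenol red-free DMEM with 5% charcoal-stripped FBS for 24 h. Exposed to 10^-8 M compound (final) for 24 h. Controls: 10^-8 M 17β-estradiol, 0.01% DMSO. Total RNA extracted, reverse transcribed. Bcl-xL PCR: 28 cycles (94 °C 30 s, 60 °C 30 s, 72 °C 30 s), same profile as HPRT.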

Assay [2] deals with HeLa. The assay can be described thus: Estrogenic activity in human HeLa cells assessed as ERbeta gene transcriptional activity at 10 nM after 24 hrs by RT-PCR relative to 17-beta-estradiol. Type of assay: functional. In short, it runs like this: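 Steroid-depleted HeLa cells (24 h in phenol red-free DMEM, 5% charcoal-stripped FBS) treated 24 h with compound at 10^-8 M final. 17β-Estradiol at 10^-8 M was the positive control and 0.01% DMSO the negative. RNA isolated and converted to cDNA. ERβ PCR: 32 cycles (94 °C 30 s, 56 °C 30 s, 72 °C 30 s), final extension 7 min.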

Consider `O=C(/C=C/c1ccc(O)cc1)CCCCc1ccccc1`, for which the Activity worked out at 74.41% in the assay on HeLa [1] and 70.33% in the assay on HeLa [2].
For the compound `O=C(/C=C/C=C/c1ccccc1)CCc1ccc(O)cc1`, the Activity in the assay with HeLa [1] was determined as 74.54%; in the assay on HeLa [2], 87.75%.
`Oc1ccc(CC[C@@H](O)CC/C=C/c2ccccc2)cc1`: the Activity in the assay on HeLa [1] is 57.73%; in the assay with HeLa [2], 52.5%.
For `Oc1ccc(CC[C@@H](O)CC/C=C/c2ccccc2)cc1O`, in that order: 45.98% and 51.5%.
The matching figures for `CO[C@@H](CC/C=C/c1ccccc1)CCc1ccccc1`: 72.5% and 74.97%.
On to `CC(=O)O[C@@H](/C=C/C=C/c1ccccc1)CCc1ccccc1`, for which the results for the Activity with HeLa [1] and in the assay on HeLa [2] were 47.96% and 58.36%, respectively.
For `CC(=O)Oc1ccc(CCC(=O)CC/C=C/c2ccccc2)cc1`, in that order: 75.3% and 84%.
On to `CC(=O)Oc1ccc(CCC(=O)/C=C/C=C/c2ccccc2)cc1`, for which the Activity in the assay with HeLa [1] is recorded as 49.82%; in the assay with HeLa [2], 68.45%.
The matching figures for `COc1ccc(CCC(=O)CC/C=C/c2ccccc2)cc1`: 71.4% and 58.51%.
The matching figures for `COc1ccc(CCC(=O)/C=C/C=C/c2ccccc2)cc1`: 76.77% and 72%.
For `C(=C\C=C\c1ccccc1)/C=C/Cc1ccccc1`, in that order: 77.5% and 76.46%.
On to `O[C@@H](CC/C=C/c1ccccc1)CCc1ccccc1`, for which the figures for the Activity with HeLa [1] and in the assay on HeLa [2] were 52.85% and 42.48%, respectively.
For `O=C(/C=C/C=C/c1ccccc1)CCc1ccccc1`, the Activity in the assay on HeLa [1] is reported as 43.97%; in the assay with HeLa [2], 33.72%.
For the compound `O[C@@H](/C=C/C=C/c1ccccc1)CCc1ccccc1`, the Activity with HeLa [1] is on record as 62.51%; in the assay on HeLa [2], 75.42%.
As for `O=C(CC/C=C/c1ccccc1)CCc1ccc(O)cc1`, the results for the Activity in the assay with HeLa [1] and with HeLa [2] were 78.51% and 90.56%, respectively.
For `O[C@@H](CCCCc1ccccc1)CCc1ccccc1`, in that order: 40% and 37.03%.
For `O=C(CCCCc1ccccc1)CCc1ccccc1`, in that order: 42.18% and 57.5%.
The matching figures for `O=C(CC/C=C/c1ccccc1)CCc1ccccc1`: 74.3% and 85.45%.
For the compound `O=C(/C=C/CCc1ccccc1)CCc1ccc(O)cc1`, the Activity is recorded as 47.08% in the assay with HeLa [1] and 50.86% in the assay on HeLa [2].
For `CC(=O)O[C@@H](CCCCc1ccccc1)CCc1ccccc1`, in that order: 55% and 58.97%.
The matching figures for `CC(=O)O[C@@H](CC/C=C/c1ccccc1)CCc1ccccc1`: 71.06% and 75.5%.
With `O=c1c(-c2ccc(O)cc2)coc2cc(O)cc(O)c12` [GENISTEIN], the results for the Activity in the assay with HeLa [1] and in the assay with HeLa [2] were 72.85% and 75.51%, respectively.
